The test system of assay [1] is Mycobacterium tuberculosis. In words: Antibacterial activity against Mycobacterium tuberculosis by CLSI protocol based broth microdilution method. The format is functional. In short, it runs like this: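 Broth microdilution per CLSI guidelines. Serial 2-fold dilutions up to a highest tested concentration of 64 μg/mL, with DMSO diluted along with the compounds. Rifampicin served as positive control.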

For assay [2], the system named is Acinetobacter baumannii. Kind of assay: Antibacterial activity against Acinetobacter baumannii BAA 1605 by CLSI protocol based broth microdilution method. The format is functional. In short, it runs like this:
(§1)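 Serial 2-fold dilutions, DMSO diluted along with compounds; highest concentration tested 64 μg/mL. Moxifloxacin positive control for S. aureus, rifampicin for A. baumanii and P. aeruginosa.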

The subject of assay [3] is Staphylococcus aureus. In words: Antibacterial activity against Staphylococcus aureus ATCC 700699 by CLSI protocol based broth microdilution method. The format is functional. Summed up:
as §1
On the technique in general: Dilution methods test growth across graded concentrations, often in twofold steps.

In assay [4] the test system is Pseudomonas aeruginosa. Kind of assay: Antibacterial activity against Pseudomonas aeruginosa 27853 by CLSI protocol based broth microdilution method. The format is functional. In short, it runs like this: as §1
The test system of assay [5] is Staphylococcus aureus. In words: Antibacterial activity against Staphylococcus aureus ATCC 29213 by CLSI protocol based broth microdilution method. The format is functional. Summed up: as §1
The test system of assay [6] is L5178Y. In words: Cytotoxicity against mouse L5178Y cells assessed as cell growth inhibition at 10 ug/ml measured after 72 hrs by MTT assay. The format is functional, cell-based. In short, it runs like this:
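L5178Y mouse lymphoma cells, MTT read-out relative to untreated controls, compounds at 10 μg/mL. Negative control: medium with 0.1% ethylene glycol monomethyl ether/DMSO; kahalalide F positive control. Three independent experiments, each in triplicate.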
(In general: Tetrazolium assays rely on reduction of a dye to a coloured formazan, in cell work by metabolically active cells.)

The source made the active and inactive calls. The calls are words filed in the database; no cut-off is given here.

For orientation: MIC means the least concentration at which growth counts as inhibited. Low readings indicate greater potency, high ones weaker potency. For `O=C1Nc2ccccc2[C@](O)(c2cccc(O)c2)[C@H]1O`, the minimum inhibitory concentration (MIC) in assay [1], in assay [2], in assay [3], in assay [4] and in assay [5] was > 100 µM in each case. Also, the result in assay [6] was inactive.

With `CC(=O)c1cc(C)c(O)c(CC2=C(O)C(CC(=O)O)OC2=O)c1O` (racemic), the MIC in assay [1], in assay [2], in assay [3], in assay [4] and in assay [5] was > 100 µM each time. Besides, the result in assay [6] was inactive.

The record behind these values is ChEMBL document CHEMBL4334484, “Polyketides and a Dihydroquinolone Alkaloid from a Marine-Derived Strain of the Fungus Metarhizium marquandii” (2019).
